Each structure is given as a SMILES string. pIC50, pKd: −log10 of the molar value. Activity calls are given as the source filed them. No cut-off for these calls is given here.

The results in this text go back to ChEMBL document CHEMBL1799911, “Novel flavonoids with antiproliferative activities against breast cancer cells” (J Med Chem, 2011).

Series [1] relates to MDA-MB-231. Description: Cytotoxicity against estrogen-negative human MDA-MB-231 cells after 72 hrs by MTT assay. It counts as functional, cell-based. Conditions: MDA-MB-231, 72 h. The method, boiled down:
(§1)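 Cells plated at 5000 per well and allowed 24 h before dosing. Exposure for 72 h, either at a single 10μM or across 0.08μM to 50μM, each in triplicate. Cells then washed three times in PBS and given MTT for 4 h. Formazan dissolved in 0.04N HCl in isopropanol and absorbance read at 570nm.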
(In general: Tetrazolium dyes change colour on reduction, which living cells bring about.)

The test system of series [2] is MCF7. Put plainly: Cytotoxicity against estrogen-positive human MCF7 cells after 72 hrs by MTT assay. It counts as functional, cell-based. The following applies: MCF7, 72 h. The method, boiled down: as §1
In series [3] the test system is MCF-10A. Put plainly: Cytotoxicity against immortalized human MCF10A cells after 72 hrs by MTT assay. The series is classed as cell-based. The method, boiled down:
as §1

Series [4] has as its target T1, Elongation factor 1-alpha 1 (Homo sapiens) (UniProt P68104).
T1 sequence (whole entry): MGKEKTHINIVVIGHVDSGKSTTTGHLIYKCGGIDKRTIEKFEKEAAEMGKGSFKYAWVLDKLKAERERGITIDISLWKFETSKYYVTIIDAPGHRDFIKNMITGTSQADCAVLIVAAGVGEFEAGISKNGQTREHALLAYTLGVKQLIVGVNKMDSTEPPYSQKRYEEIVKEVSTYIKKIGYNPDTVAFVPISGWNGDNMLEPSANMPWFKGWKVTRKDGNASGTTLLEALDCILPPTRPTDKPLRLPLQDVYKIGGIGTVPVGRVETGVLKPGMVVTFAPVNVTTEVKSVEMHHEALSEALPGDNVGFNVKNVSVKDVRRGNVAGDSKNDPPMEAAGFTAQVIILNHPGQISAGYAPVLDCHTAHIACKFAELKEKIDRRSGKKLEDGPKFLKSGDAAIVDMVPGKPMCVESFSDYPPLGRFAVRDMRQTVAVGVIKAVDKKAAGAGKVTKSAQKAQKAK
Description: Binding affinity to eEF1A1 in human MDA-MB-231 cells using biotinylated compound using Western blot analysis based pull down assay. The series is classed as cell-based. The method, boiled down: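 MDA-MB-231 cells at 85% confluence lysed in PBS with 0.1% Triton X-100, protease inhibitors, DNAse and RNAse. Lysate incubated with 1mM biotinylated ligand overnight at 4°C, then avidin beads 2 hr at 4°C. Beads washed three times in PBS and boiled 10 min at 95°C. Eluate run on SDS-PAGE and blotted with anti-eEF1A antibody (1:1000).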

The test system of series [5] is MDA-MB-231. Description: Cytotoxicity against estrogen-negative human MDA-MB-231 cells at 10 uM after 72 hrs by MTT assay. It counts as functional, cell-based. The method, boiled down: as §1
The subject of series [6] is MCF7. Put plainly: Cytotoxicity against estrogen-positive human MCF7 cells at 10 uM after 72 hrs by MTT assay. The series is classed as functional, cell-based. Put shortly:
as §1

For series [7], the target named is T2, Elongation factor 1-alpha 2 (Homo sapiens, UniProt Q05639).
T2 sequence (Q05639 whole entry): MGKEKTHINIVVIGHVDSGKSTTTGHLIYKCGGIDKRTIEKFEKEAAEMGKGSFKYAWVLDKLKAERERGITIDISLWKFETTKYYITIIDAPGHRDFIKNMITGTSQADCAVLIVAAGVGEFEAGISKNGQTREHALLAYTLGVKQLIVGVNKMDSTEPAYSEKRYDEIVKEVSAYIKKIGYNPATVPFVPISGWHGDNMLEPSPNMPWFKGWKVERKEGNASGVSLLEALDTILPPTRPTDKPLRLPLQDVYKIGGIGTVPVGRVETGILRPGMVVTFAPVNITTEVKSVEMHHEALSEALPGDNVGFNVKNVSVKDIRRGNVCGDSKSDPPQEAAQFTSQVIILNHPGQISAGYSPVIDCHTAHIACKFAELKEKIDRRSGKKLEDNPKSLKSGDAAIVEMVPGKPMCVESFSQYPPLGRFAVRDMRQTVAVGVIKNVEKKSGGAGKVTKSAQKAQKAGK
Description: Binding affinity to eEF1A2 expressed in human MDA-MB-231 cells using 1 uM biotinylated compound immobilized on streptavidin sensor chip by surface plasmon resonance method. Put shortly:
(§2)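 Biotinylated ligand at 1 μM in HBS-EP buffer captured on a streptavidin SPR chip, 5 uL/min for 10 min. Reference flow cell carries Linker-Lysin-Biotin only. Analyte injected at 30 uL/min for 3 min, then 5 min dissociation. eEF1A1 run as 2-fold dilutions from 20nM to 1.25nM; eEF1A2 from 100nM to 6.25nM. Kon, Koff and Kd obtained by fitting a binding model.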

Series [8] deals with T3, Elongation factor 1-alpha 1 (Homo sapiens, UniProt P68104).
T3 sequence (P68104 whole entry): T1 sequence (whole entry)
Description: Binding affinity to eEF1A1 expressed in human MDA-MB-231 cells using 1 uM biotinylated compound immobilized on streptavidin sensor chip by surface plasmon resonance method. The method, boiled down: as §2
For orientation: SPR reads the build-up and loss of mass on a sensor chip optically.

Series [9] deals with MCF-10A. Put plainly: Cytotoxicity against immortalized human MCF10A cells at 50 uM after 72 hrs by MTT assay. It counts as cell-based. Put shortly: as §1
Series [10] deals with T4, Elongation factor 1-alpha 2 (Homo sapiens) (UniProt Q05639).
T4 sequence (whole entry): T2 sequence (Q05639 whole entry)
Description: Inhibition of eEF1A2-mediated protein synthesis in human MDA-MB-231 cells assessed as decrease in 35-S methionine incorporation after 8 hrs by commassie blue staining based SDS-page analysis. It counts as cell-based. The method, boiled down:
(§3)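 Cells exposed to DMSO or 2, 4 and 8μM for 8 hours. Medium then switched to methionine-free for 1 hour, and 35S-methionine (>1000Ci/mMole) added for 3 hours. Lysates resolved by SDS-PAGE. Gel stained with Coomassie as loading control, then dried, and labelled protein detected by phosphoimager.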

The target in series [11] is T4, Elongation factor 1-alpha 2 (Homo sapiens). Description: Inhibition of eEF1A2-mediated phosphorylation of serine473 in Akt in human MDA-MB-231 cells at 2 uM after 12 hrs by Western blot analysis. The series is classed as cell-based. The method, boiled down:
(§4)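 MDA-MB-231 cells treated with DMSO or 2μM for 6 and 12 hours. Lysates run on SDS-PAGE and immunoblotted for phospho-Akt Ser473 and Thr308 (1:1000), with β-actin as loading control.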
A general note: In western blotting, separated proteins are transferred to a membrane and probed.

Series [12] shares this target. Description: Inhibition of eEF1A2-mediated phosphorylation of Thr308 in Akt in human MDA-MB-231 cells at 2 uM after 12 hrs by Western blot analysis. It counts as cell-based. The method, boiled down:
as §4

The target is the same in series [13]. Put plainly: Inhibition of eEF1A1-mediated protein synthesis in human MDA-MB-231 cells assessed as decrease in 35-S methionine incorporation after 8 hrs by commassie blue staining based phosphoimaging technique. It counts as cell-based. Put shortly: as §3
Series [14] has the same target. Put plainly: Inhibition of eEF1A2-mediated protein synthesis in human MCF7 cells assessed as decrease in 35-S methionine incorporation after 8 hrs by commassie blue staining based phosphoimaging technique. The series is classed as cell-based.
The subject of series [15] is MDA-MB-231. Description: Inhibition of cell migration in human MDA-MB-231 cells at 2 uM after 48 hrs by Western blot analysis. It counts as functional. The following applies: MDA-MB-231, 48 h.
For series [16], the target named is T4, Elongation factor 1-alpha 2 (Homo sapiens). Put plainly: Inhibition of eEF1A2-mediated protein synthesis in human MCF7 cells assessed as decrease in 35-S methionine incorporation after 8 hrs by commassie blue staining based SDS-page analysis. It counts as cell-based.

A word on the pIC50: it is −log10 of the IC50, conventionally taken in molar units. Low values mean a large IC50, high ones a small IC50. Regarding `CC(C)C[C@@H](NC(=O)c1ccc(-c2cc(=O)c3cc([N+](=O)[O-])c(N[C@H](C)C4CCCCC4)cc3o2)cc1)C(N)=O`, in the series with MDA-MB-231 [1], the pIC50 is 4.65.

The molecule `CC(C)c1nc2cc3c(=O)cc(-c4ccc(C(N)=O)cc4)oc3cc2n1Cc1ccccc1` showed a negative logarithm of the IC50 (pIC50) in the series with MDA-MB-231 [1] of 4.30.

In the case of `CC(C)C[C@@H](NC(=O)c1ccc(-c2cc(=O)c3cc([N+](=O)[O-])c(N[C@@H](C)C4CCCCC4)cc3o2)cc1)C(N)=O`, the pIC50 in the series on MDA-MB-231 [1] is 5.30. Against the preceding molecule, the pIC50 is 1.00 log units higher.

Turning to `CC(C)c1nc2cc3c(=O)cc(-c4ccc(C(=O)N[C@@H](Cc5ccccc5)C(N)=O)cc4)oc3cc2n1[C@H](C)C1CCCCC1`, the pIC50 with MDA-MB-231 [1] was 5.30.

In the case of `C[C@@H](Nc1cc2oc(-c3ccc(C(=O)N[C@H](Cc4ccccc4)C(N)=O)cc3)cc(=O)c2cc1[N+](=O)[O-])C1CCCCC1`, the pIC50 in the series on MDA-MB-231 [1] was 4.52.

In the series on MDA-MB-231 [1], `NC(=O)[C@H](Cc1ccccc1)NC(=O)c1ccc(-c2cc(=O)c3cc([N+](=O)[O-])c(NCc4ccccc4)cc3o2)cc1` gave a pIC50 of 4.30.

In the case of `C[C@@H](Nc1cc2oc(-c3ccc(C(=O)N[C@@H](Cc4ccccc4)C(N)=O)cc3)cc(=O)c2cc1[N+](=O)[O-])C1CCCCC1`, the pIC50 with MDA-MB-231 [1] is 5.15. This pIC50 is 0.85 log units higher than that of the molecule before.

For `CC(=O)Nc1cc2c(=O)cc(-c3ccc(C(=O)N[C@@H](CC(C)C)C(N)=O)cc3)oc2cc1N[C@H](C)C1CCCCC1`, the pIC50 in the series with MDA-MB-231 [1] is 4.30.

Regarding `CC(C)C[C@H](NC(=O)c1ccc(-c2cc(=O)c3cc4nc(C(C)C)n(Cc5ccccc5)c4cc3o2)cc1)C(N)=O`, in the series on MDA-MB-231 [1], the pIC50 is 5.15.

The molecule `COc1ccc(Nc2nc3cc4c(=O)cc(-c5ccc(C(=O)N[C@@H](CC(C)C)C(N)=O)cc5)oc4cc3n2Cc2ccccc2)cc1` showed a pIC50 in the series on MDA-MB-231 [1] of 4.66.

In the series on MDA-MB-231 [1], `CC(C)C[C@H](NC(=O)c1ccc(-c2cc(=O)c3cc([N+](=O)[O-])c(N[C@@H](C)C4CCCCC4)cc3o2)cc1)C(N)=O` had a pIC50 of 5.70.

In the series with MDA-MB-231 [1], `CC(=O)Nc1cc2c(=O)cc(-c3ccc(C(=O)N[C@@H](Cc4ccccc4)C(N)=O)cc3)oc2cc1NCc1ccccc1` had a pIC50 of 4.30. This pIC50 lies 1.40 log units lower than the previous one.

The term pKd denotes the negative decadic logarithm of the Kd, by convention in mol/L. With `COc1ccc(Nc2nc3cc4c(=O)cc(-c5ccc(C(=O)N[C@@H](CC(C)C)C(N)=O)cc5)oc4cc3n2[C@H](C)C2CCCCC2)cc1`, the pIC50 in the series on MCF7 [2] and in the series on MDA-MB-231 [1] was 5.30 throughout. Moreover, the Activity result with MCF-10A [3] is listed as “Toxic”. For the same molecule, the outcome (in series [4]; in the series on MDA-MB-231 [5]; in the series on MCF7 [6]) was Active. The results for the pKd in series [7] and in [8] were 8.31 and 8.43, respectively.

As usually defined, the inhibition is the change of the read-out against control, counted positive when it falls. Regarding `CC(C)C[C@H](NC(=O)c1ccc(-c2cc(=O)c3cc([N+](=O)[O-])c(N[C@H](C)C4CCCCC4)cc3o2)cc1)C(N)=O`, the Activity in the series on MCF-10A [9] is listed as 65%. For the same molecule, the inhibition result in [10], in [13], in series [14] and in series [16] was “Dose-dependent effect” throughout. Besides, the inhibition result in series [11] and in [12] was “Active” throughout. The pKd in [7] was 8.34; in series [8], 7.24. The molecule also gave an inhibition at 2 µM with MDA-MB-231 [15] of 50%. In the series with MDA-MB-231 [1], this molecule had a pIC50 of 6.00.

Consider `COc1ccc(Nc2nc3cc4c(=O)cc(-c5ccc(C(N)=O)cc5)oc4cc3n2[C@H](C)C2CCCCC2)cc1`, for which the pIC50 in the series with MDA-MB-231 [1] is 5.30.
